Source: ChEMBL document CHEMBL3085745, “Plakinamine M, a steroidal alkaloid from the marine sponge Corticium sp” (2013)
≈ marks a conversion by molar mass, not a printed value. Calls of active or inactive are those of the source. The rule behind the calls is not given here.

Columns and labels:
[1] = system: Mycobacterium tuberculosis; experiment: Antimycobacterial activity against Mycobacterium tuberculosis H37Ra ATCC 25177 after 4 days by MTT assay; format: functional; settings: H37Ra ATCC 25177, 96 h
Summary of the method: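 Inoculum from a frozen bacterial pellet diluted into fresh medium to a final 5×10⁵ CFU/mL, dispensed onto compound in quadruplicate wells. DMSO-only wells served as negative control and rifampicin at 250 ng/mL as positive control. Incubated 4 days at 37 °C, then MTT added for a further 12 h. After subtracting media-only blanks, % inhibition = (1 − Σtest/Σcontrol)×100.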

Candida albicans = experiment: Antifungal activity against Candida albicans at 50 ug/mL; format: functional, organism-based
Staphylococcus aureus = experiment: Antibacterial activity against Staphylococcus aureus at 50 ug/mL; format: functional, organism-based
Bacillus subtilis = experiment: Antibacterial activity against Bacillus subtilis at 50 ug/mL; format: functional, organism-based
Escherichia coli = experiment: Antibacterial activity against Escherichia coli at 50 ug/mL; format: functional, organism-based

Structure (SMILES)	MIC [1] [µg/mL]	Activity (Candida albicans)	Activity (Staphylococcus aureus)	Activity (Bacillus subtilis)	Activity (Escherichia coli)
CC(C)/C(=C\C[C@@H](C)[C@H]1CC[C@H]2C3=CC[C@H]4C[C@H](N(C)C)[C@@H](O)C[C@]4(C)[C@H]3CC[C@]12C)CCN(C)C	15.8 (≈ 31.7 µM)	Active	inactive	inactive	inactive
CC(C)/C(=C\C[C@@H](C)[C@H]1CC[C@H]2C3=CC[C@H]4C[C@H](N(C)C)CC[C@]4(C)[C@H]3CC[C@]12C)CCN(C)C	3.6 (≈ 7.46 µM)	Active	inactive	inactive	inactive
